Experimental data: ChEMBL document CHEMBL3632508, “Discovery of α-mangostin as a novel competitive inhibitor against mutant isocitrate dehydrogenase-1” (Bioorg Med Chem Lett, 2015); call rule not given here

Columns and labels:
[1] = system: Isocitrate dehydrogenase [NADP] cytoplasmic (Homo sapiens), O75874 [R132H]; assay: Inhibition of human IDH1 R132H mutant expressed in IPTG-induced Escherichia coli BL21 cells assessed as oxidation of NADPH to NADP+ after 5 mins by spectrophotometry; set-up: concentration or dose not given beside the values
Isocitrate dehydrogenase [NADP] cytoplasmic (Homo sapiens), O75874 [R132H], sequence (O75874 whole entry R132H): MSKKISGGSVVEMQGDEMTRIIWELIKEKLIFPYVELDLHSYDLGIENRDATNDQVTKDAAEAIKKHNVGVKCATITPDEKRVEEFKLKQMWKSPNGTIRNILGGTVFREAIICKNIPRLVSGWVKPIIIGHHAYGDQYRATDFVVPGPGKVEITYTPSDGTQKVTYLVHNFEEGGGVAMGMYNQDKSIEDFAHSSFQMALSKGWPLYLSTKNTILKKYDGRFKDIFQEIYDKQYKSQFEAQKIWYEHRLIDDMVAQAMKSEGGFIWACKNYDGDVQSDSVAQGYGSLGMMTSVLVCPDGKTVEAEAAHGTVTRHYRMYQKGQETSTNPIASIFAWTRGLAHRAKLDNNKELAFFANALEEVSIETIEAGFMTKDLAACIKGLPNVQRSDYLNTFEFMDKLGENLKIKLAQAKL

[2] = target: Isocitrate dehydrogenase [NADP] cytoplasmic (Homo sapiens) (UniProt O75874); assay: Inhibition of human IDH1 expressed in IPTG-induced Escherichia coli BL21 cells assessed as reduction of NADP+ to NADPH after 5 mins by spectrophotometry; set-up: concentration or dose not given beside the values
Isocitrate dehydrogenase [NADP] cytoplasmic (Homo sapiens), sequence (O75874 whole entry): as the sequence (O75874 whole entry R132H) above, with H132R counted along it

[3] = target: Isocitrate dehydrogenase [NADP] cytoplasmic (Homo sapiens, UniProt O75874, R132H); assay: Competitive inhibition of IDH1-R132H mutant (unknown origin) using a-ketoglutarate and NADPH as substrate by steady state kinetic analysis
Isocitrate dehydrogenase [NADP] cytoplasmic, sequence (O75874 2-414 R132H limits assumed): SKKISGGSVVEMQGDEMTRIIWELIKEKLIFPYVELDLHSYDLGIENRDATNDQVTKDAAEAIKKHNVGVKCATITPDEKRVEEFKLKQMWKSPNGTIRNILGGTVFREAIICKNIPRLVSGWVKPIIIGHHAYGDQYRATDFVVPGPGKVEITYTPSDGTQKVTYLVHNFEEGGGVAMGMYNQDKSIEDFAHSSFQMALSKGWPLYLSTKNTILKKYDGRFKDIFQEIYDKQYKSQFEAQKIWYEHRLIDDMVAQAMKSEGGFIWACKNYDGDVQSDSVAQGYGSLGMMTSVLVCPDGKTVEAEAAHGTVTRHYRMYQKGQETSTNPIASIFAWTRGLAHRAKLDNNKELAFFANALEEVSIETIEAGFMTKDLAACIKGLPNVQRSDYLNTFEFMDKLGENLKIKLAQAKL
In short: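 IDH1-R132H in buffer of 150 mM NaCl, 20 mM Tris–Cl pH 7.5, 10 mM MnCl₂, 150 μM β-NADPH, 0.03% (w/v) BSA; α-ketoglutarate varied to reach maximal activity; steady-state kinetic parameters fitted with an enzyme kinetics module.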

| SMILES | Activity [1] | Activity [2] | Ki [3] | Ki ([3]; read-out: Ki) |
| --- | --- | --- | --- | --- |
| CC(C)=CCOc1c2occc2cc2ccc(=O)oc12 | 102% | 99% | – | – |
| CC1(C)CC[C@]2(C(=O)O)CC=C3[C@]4(C)CC[C@H]5C(C)(C)[C@@H](O)CC[C@]5(C)[C@H]4CC[C@@]3(C)[C@@H]2C1 | 113% | 103% | – | – |
| C[C@H]1[C@H](C)CC[C@]2(C(=O)O)CC[C@]3(C)C(=CC[C@@H]4[C@@]5(C)CC[C@H](O)C(C)(C)[C@@H]5CC[C@]43C)[C@H]12 | 114% | 102% | – | – |
| CC(C)=CCc1c(O)c(CC=C(C)C)c2oc3c(O)ccc(O)c3c(=O)c2c1O | 93.9% | 89.9% | – | – |
| O=C1C[C@@H](c2ccc(O)cc2)Oc2cc(O)cc(O)c21 | 109% | 102% | – | – |
| COc1c(O)cc2oc3cc(O)c4c(c3c(=O)c2c1CC=C(C)C)OC(C)(C)CC4 | 106% | 100% | – | – |
| CC1(C)CC[C@]2(C)CC[C@]3(C)C(=CC[C@@H]4[C@@]5(C)[C@@H](O)C[C@H](O)C(C)(C)[C@@H]5CC[C@]43C)[C@@H]2C1 | 111% | 99.2% | – | – |
| O=C(O[C@H]1[C@@H]2C=CO[C@@H](O[C@@H]3O[C@H](CO)[C@@H](O)[C@H](O)[C@H]3O)[C@@H]2[C@@]2(CO)O[C@@H]12)c1ccc(O)c(O)c1 | 107% | 88.3% | – | – |
| O=c1c(O)c(-c2ccccc2)oc2cc(O)cc(O)c12 | 95% | 89.1% | – | – |
| C[C@H]1C(=O)CC[C@@H]2[C@]1(C)CC[C@H]1[C@@]2(C)CC[C@@]2(C)[C@@H]3CC(C)(C)CC[C@]3(C)CC[C@]12C | 108% | 104% | – | – |
| COc1c2c(cc3oc(C)cc(=O)c13)OC(C(C)(C)O)C2 (stereo not drawn) | 105% | 103% | – | – |
| O=c1cc(-c2ccc(O)cc2)oc2cc(O)c(O)c(O)c12 | 92% | 89% | – | – |
| CC(C)=CCC[C@](C)(O[C@@H]1O[C@H](CO[C@@H]2O[C@H](CO)[C@@H](O)[C@H](O)[C@H]2O)[C@@H](O)[C@H](O)[C@H]1O)[C@H]1CC[C@]2(C)[C@@H]1[C@H](O)C[C@@H]1[C@@]3(C)CC[C@H](O[C@@H]4O[C@H](CO)[C@@H](O)[C@H](O)[C@H]4O)C(C)(C)[C@@H]3CC[C@]12C | 102% | 122% | – | – |
| O=c1c(O)c(-c2ccc(O)cc2)oc2cc(O)cc(O)c12 | 112% | 104% | – | – |
| COc1c(OC(=O)N2CCOCC2)cc2oc3cc(O)c(CC=C(C)C)c(O)c3c(=O)c2c1CC=C(C)C | – | – | Not Active | – |
| O=C(/C=C/c1ccc(O)cc1)c1ccc(O)cc1O | 98.1% | 94.6% | – | – |
| CC1(C)CC[C@]2(C(=O)O)CC[C@]3(C)C(=CC[C@@H]4[C@@]5(C)CC[C@H](O)C(C)(C)[C@@H]5CC[C@]43C)[C@@H]2C1 | 117% | 101% | – | – |
| COc1ccc(C(=O)O[C@H]2[C@@H]3C=CO[C@@H](O[C@@H]4O[C@H](CO)[C@@H](O)[C@H](O)[C@H]4O)[C@@H]3[C@@]3(CO)O[C@@H]23)cc1OC | 97.7% | 107% | – | – |
| C=CCc1cc(OC)c(O)c(OC)c1 | 104% | 101% | – | – |
| COc1ccc(-c2oc3c(CC=C(C)C)c(O[C@@H]4O[C@H](CO)[C@@H](O)[C@H](O)[C@H]4O)cc(O)c3c(=O)c2O[C@@H]2O[C@@H](C)[C@H](O)[C@@H](O)[C@H]2O)cc1 | 104% | 90.4% | – | – |

| SMILES | Activity [1] | Activity [2] | Ki [3] | Ki ([3]; read-out: Ki) |
| --- | --- | --- | --- | --- |
| COc1ccc(/C=C/C(=O)O[C@H]2[C@@H]3C=CO[C@@H](O[C@@H]4O[C@H](CO)[C@@H](O)[C@H](O)[C@H]4O)[C@@H]3[C@@]3(CO)O[C@@H]23)cc1O | 108% | 107% | – | – |
| COc1c(O)cc2oc3cc4c(c(O)c3c(=O)c2c1CC=C(C)C)C=CC(C)(C)O4 | 98.7% | 109% | – | – |
| O=C(O)[C@H]1O[C@@H](Oc2cc3oc(-c4ccc(O)cc4)cc(=O)c3c(O)c2O)[C@H](O)[C@@H](O)[C@@H]1O | 91.5% | 88.8% | – | – |
| O=C(O)c1cc(O)c(O)c(O)c1 | 103% | 97.4% | – | – |
| COc1c2c(cc3oc(CO[C@@H]4O[C@H](CO)[C@@H](O)[C@H](O)[C@H]4O)cc(=O)c13)O[C@H](C(C)(C)O)C2 | 112% | 96.8% | – | – |
| C[C@@H](C(=O)O)[C@@]1(C)CC[C@H]2[C@@](C)(CC[C@@]3(C)[C@@H]4CC(C)(C)CC[C@]4(C)CC[C@]23C)[C@@H]1CC(=O)O | 90.9% | 108% | – | – |
| C=C(C)C(C)CC[C@@H](C)[C@H]1CC[C@@]2(C)[C@@H]3CC[C@H]4C(C)(C)C(=O)CC[C@]4(C)C3=CC[C@]12C (stereo partly drawn) | 124% | 106% | – | – |
| C/C=C(/C)C(=O)O[C@H]1Cc2c(cc3oc(C)cc(=O)c3c2O)OC1(C)C | 105% | 97.8% | – | – |
| CC[C@H](CC[C@@H](C)[C@H]1CC[C@H]2[C@@H]3CC=C4C[C@@H](O)CC[C@]4(C)[C@H]3CC[C@]12C)C(C)C | 98.8% | 105% | – | – |
| C=C1CC[C@@H]2[C@](C)(CCC[C@]2(C)C(=O)O)[C@H]1CCc1ccoc1 | 92.8% | 100% | – | – |
| C[C@H]1[C@H](C)CC[C@]2(C)CC[C@]3(C)C(=CC[C@@H]4[C@@]5(C)CC[C@H](O)C(C)(C)[C@@H]5CC[C@]43C)[C@H]12 | 112% | 105% | – | – |
| COc1ccc(-c2oc3c(CC=C(C)C)c(O)cc(O)c3c(=O)c2O)cc1 | 94.6% | 97.9% | – | – |
| CC(C)=CCC[C@](C)(O[C@@H]1O[C@H](CO[C@@H]2O[C@H](CO)[C@@H](O)[C@H](O)[C@H]2O)[C@@H](O)[C@H](O)[C@H]1O)[C@H]1CC[C@]2(C)[C@@H]1[C@H](O)C[C@@H]1[C@@]3(C)CC[C@H](O[C@@H]4O[C@H](CO)[C@@H](O)[C@H](O)[C@H]4O[C@@H]4O[C@H](CO)[C@@H](O)[C@H](O)[C@H]4O)C(C)(C)[C@@H]3CC[C@]12C | 105% | 117% | – | – |
| Cc1cc(=O)c2c(O)c3c(cc2o1)OC(C)(C)[C@@H](O)C3 | 105% | 98.2% | – | – |
| CC[C@H](CC[C@@H](C)[C@H]1CC[C@H]2[C@@H]3CC=C4C[C@@H](O[C@@H]5O[C@H](CO)[C@@H](O)[C@H](O)[C@H]5O)CC[C@]4(C)[C@H]3CC[C@]12C)C(C)C | 103% | 94.6% | – | – |
| CCCCCCCCCCCCC/C=C1/C(=O)O[C@H](C)[C@@H]1O | 114% | 111% | – | – |
| CCN(CC)C(=O)Oc1cc2oc3cc(O)c(CC=C(C)C)c(O)c3c(=O)c2c(CC=C(C)C)c1OC | – | – | Not Active | – |
| CC(C)=CCc1c(O)cc2oc3cc(O)c(O)c(CC=C(C)C)c3c(=O)c2c1O | – | – | – | 3.17 µM |
| O=c1cc(-c2ccc(O)c(O)c2)oc2cc(O)cc(O)c12 | 93.6% | 96.8% | – | – |
| O=C(/C=C/c1ccccc1)NCCCCNC(=O)c1ccc(O)cc1 | 106% | 100% | – | – |

| SMILES | Activity [1] | Activity [2] | Ki [3] | Ki ([3]; read-out: Ki) |
| --- | --- | --- | --- | --- |
| C=C1CC[C@@H]2[C@H]([C@H]3[C@H]1CC[C@]3(C)O)C2(C)C | 107% | 106% | – | – |
| COc1c2c(cc3oc(C)cc(=O)c13)OC(C(C)(C)O[C@H]1O[C@@H](CO)[C@H](O)[C@@H](O)[C@@H]1O)C2 (stereo partly drawn) | 108% | 107% | – | – |
| CC[C@H](/C=C/[C@@H](C)[C@H]1CC[C@H]2[C@@H]3CC=C4C[C@@H](O)CC[C@]4(C)[C@H]3CC[C@]12C)C(C)C | 101% | 111% | – | – |
| O=c1cc(-c2ccccc2)oc2cc(O)cc(O)c12 | 96.7% | 97.6% | – | – |
| COc1ccc(-c2cc(=O)c3c(O)cc(O[C@@H]4O[C@H](COC5OC[C@@H](O)[C@H](O)[C@H]5O)[C@@H](O)[C@H](O)[C@H]4O)cc3o2)cc1O (stereo partly drawn) | 116% | 104% | – | – |
| CC1(C)CC[C@]2(C)CC[C@]3(C)C(=CC[C@@H]4[C@@]5(C)CC[C@H](O)C(C)(C)[C@@H]5[C@H](O)C[C@]43C)[C@@H]2C1 | 114% | 102% | – | – |
| C[C@H]1[C@@H](O)CC[C@@H]2[C@]1(C)CC[C@H]1[C@@]2(C)CC[C@@]2(C)[C@@H]3CC(C)(C)CC[C@]3(C)CC[C@]12C | 113% | 109% | – | – |
| COc1ccc(C(=O)O[C@H]2[C@@H]3C=CO[C@@H](O[C@@H]4O[C@H](CO)[C@@H](O)[C@H](O)[C@H]4O)[C@@H]3[C@@]3(CO)O[C@@H]23)cc1O | 103% | 102% | – | – |
| CC1(C)CC[C@]2(C)CC=C3[C@]4(C)CC[C@H]5C(C)(C)[C@@H](O)CC[C@]5(C)[C@H]4CC[C@@]3(C)[C@@H]2C1 | 109% | 106% | – | – |
| O=c1cc(-c2ccc(O)cc2)oc2cc(O)cc(O)c12 | 84% | 97.4% | – | – |
| C=C(C)[C@@H]1CC[C@]2(C(=O)O)CC[C@]3(C)[C@H](CC[C@@H]4[C@@]5(C)CC[C@H](O)C(C)(C)[C@@H]5CC[C@]43C)[C@@H]12 | 112% | 102% | – | – |
| C/C=C(/C)C(=O)O[C@H]1Cc2c(cc3oc(CO)cc(=O)c3c2O)OC1(C)C | 108% | 102% | – | – |
| CC1(C)CC[C@]2(C)CC[C@]3(C)C(=CC[C@@H]4[C@@]5(C)[C@@H](O)C[C@H](O)C(C)(C)[C@@H]5[C@H](O)C[C@]43C)[C@@H]2C1 | 99% | 98.6% | – | – |
| O=c1c(O)c(-c2cc(O)c(O)c(O)c2)oc2cc(O)cc(O)c12 | 93.2% | 95.5% | – | – |
| COc1ccc(-c2cc(=O)c3c(O)cc(O[C@@H]4O[C@H](CO)[C@@H](O)[C@H](O)[C@H]4O)cc3o2)cc1O | 112% | 108% | – | – |
| CC(C)=CCc1c(O)c(CC=C(C)C)c2oc3c(O)cccc3c(=O)c2c1O | 109% | 92.8% | – | – |
| C=C[C@]1(C)CC[C@@]2(C)C3=CCC[C@](C)(CO)[C@@H]3CC[C@@H]2C1 | 116% | 106% | – | – |
| CC(C)CCC[C@@H](C)[C@H]1CC[C@H]2[C@@H]3CC=C4C[C@@H](O)CC[C@]4(C)[C@H]3CC[C@]12C | 96.3% | 105% | – | – |
